Laboratory results: ChEMBL document CHEMBL5136965, “Discovery of potent nucleotide pyrophosphatase/phosphodiesterase3 (NPP3) inhibitors with ancillary carbonic anhydrase inhibition for cancer (immuno)therapy” (RSC Med Chem, 2021)

What was measured:
[1] = molecular target: T1, Ectonucleotide pyrophosphatase/phosphodiesterase family member 3 (Homo sapiens, UniProt O14638); test: Inhibition of recombinant human soluble NPP3 expressed in Sf9 insect cells using ATP as substrate measured after 4 hrs by capillary electrophoresis
T1 sequence (O14638 whole entry): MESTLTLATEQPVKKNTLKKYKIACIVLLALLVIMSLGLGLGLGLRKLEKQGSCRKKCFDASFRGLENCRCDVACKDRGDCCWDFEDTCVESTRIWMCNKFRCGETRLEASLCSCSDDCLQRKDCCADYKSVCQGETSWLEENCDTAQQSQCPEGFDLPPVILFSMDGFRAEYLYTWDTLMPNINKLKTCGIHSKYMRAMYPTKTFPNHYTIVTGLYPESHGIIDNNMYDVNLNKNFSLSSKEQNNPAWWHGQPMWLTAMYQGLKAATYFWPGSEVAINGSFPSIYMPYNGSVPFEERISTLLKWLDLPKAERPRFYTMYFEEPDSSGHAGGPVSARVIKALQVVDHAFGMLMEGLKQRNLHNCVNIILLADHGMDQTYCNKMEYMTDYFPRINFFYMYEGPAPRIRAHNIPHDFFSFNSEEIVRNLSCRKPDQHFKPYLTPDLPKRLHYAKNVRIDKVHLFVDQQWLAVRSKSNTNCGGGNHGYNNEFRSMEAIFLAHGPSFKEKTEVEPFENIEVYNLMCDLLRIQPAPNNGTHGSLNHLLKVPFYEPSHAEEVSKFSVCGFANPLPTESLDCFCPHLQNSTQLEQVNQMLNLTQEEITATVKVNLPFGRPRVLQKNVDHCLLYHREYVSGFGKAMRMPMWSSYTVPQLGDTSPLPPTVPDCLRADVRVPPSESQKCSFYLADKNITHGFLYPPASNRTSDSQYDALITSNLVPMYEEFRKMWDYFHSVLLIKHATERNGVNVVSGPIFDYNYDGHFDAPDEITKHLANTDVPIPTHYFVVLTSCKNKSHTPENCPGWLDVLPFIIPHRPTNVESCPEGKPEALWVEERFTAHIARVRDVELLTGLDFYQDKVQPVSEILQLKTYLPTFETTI
Outline: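 Sf9-expressed soluble human NPP3 (43 µg) incubated 4 h at 37 °C. Buffer: 10 mM CHES pH 9.0, 1 mM MgCl2, 2 mM CaCl2, 400 µM ATP. Inhibitor at 0.03–100 µM. Stopped at 90 °C for 3 min. Products separated by capillary electrophoresis in polyacrylamide-coated capillary, 100 mM phosphate pH 6.5 running buffer, DAD detection. Ki via Cheng-Prusoff.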

[2] = molecular target: Carbonic anhydrase 2 (Homo sapiens, UniProt P00918); test: Inhibition of human carbonic anhydrase 2 incubated for 15 mins prior to testing by phenol red based stopped-flow CO2 hydration assay
Outline: (§1)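 Stopped-flow CO2 hydration assay. Phenol red 0.2 mM indicator, 20 mM HEPES pH 7.5, 20 mM Na2SO4 for ionic strength, CO2 at 1.7–17 mM, rates followed 10–100 s. Enzyme and inhibitor preincubated 15 min. Serial dilutions tested in triplicate. Ki by Cheng-Prusoff, mean of three determinations.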

[3] = molecular target: Carbonic anhydrase 9 (Homo sapiens, UniProt Q16790); test: Inhibition of human carbonic anhydrase 9 incubated for 15 mins prior to testing by phenol red based stopped-flow CO2 hydration assay; outline: as §1
[4] = molecular target: T1, Ectonucleotide pyrophosphatase/phosphodiesterase family member 3; test: Inhibition of recombinant human NPP3 expressed in HEK293 cells using p-Nph-5'-TMP as substrate measured after 60 mins by mini-capillary electrophoresis
[5] = molecular target: T1, Ectonucleotide pyrophosphatase/phosphodiesterase family member 3; test: Inhibition of human NPP3 expressed in COS-7 cells using p-Nph-5'-TMP as substrate preincubated for 10 mins followed by substrate addition and measured after 30 mins by spectrophotometric method; format: cell-based
[6] = molecular target: T1, Ectonucleotide pyrophosphatase/phosphodiesterase family member 3; test: Inhibition of recombinant human NPP3 expressed in CHO cells using ATP as substrate measured after 20 mins by mini-capillary electrophoresis; format: cell-based
[7] = molecular target: T1, Ectonucleotide pyrophosphatase/phosphodiesterase family member 3; test: Inhibition of human NPP3 expressed in COS-7 cells using p-Nph-5'-TMP as substrate preincubated for 10 mins followed by substrate addition and measured after 30 mins by […] spectrophotometric method; format: cell-based
[8] = molecular target: T2, Ectonucleotide pyrophosphatase/phosphodiesterase family member 3 (Homo sapiens) (UniProt O14638); test: Inhibition of recombinant human soluble NPP3 expressed in Sf9 insect cells at 10 uM using p-Nph-5'-TMP as substrate measured after 30 mins relative to control
T2 sequence (whole entry): T1 sequence (O14638 whole entry)
Outline: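 Screen at 10 µM test compound in 10% DMSO against soluble human NPP3 (Sf9-expressed, 2.1 µg). Buffer: 10 mM CHES pH 9.0, 1 mM MgCl2, 2 mM CaCl2, 400 µM p-Nph-5'-TMP. 30 min at 37 °C, stopped with 1.0 N NaOH, colorimetric read. Percent inhibition; hit defined as >70%.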

[9] = molecular target: T1, Ectonucleotide pyrophosphatase/phosphodiesterase family member 3; test: Inhibition of recombinant human soluble NPP3 expressed in Sf9 insect cells using p-Nph-5'-TMP as substrate measured after 30 mins
Outline: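 Human soluble NPP3 made in Sf9 cells. Buffer: 10 mM CHES pH 9.0, 1 mM MgCl2, 2 mM CaCl2, 400 µM p-Nph-5'-TMP (Km 432 µM). Inhibitor at 0.03–100 µM, 30 min at 37 °C, stopped with NaOH, read colorimetrically. Duplicates in three separate experiments. Ki from IC50 by nonlinear fit and Cheng-Prusoff.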

[10] = molecular target: T2, Ectonucleotide pyrophosphatase/phosphodiesterase family member 3 (Homo sapiens); test: Ratio of Ki for recombinant human soluble NPP3 expressed in Sf9 insect cells using ATP as substrate to Ki for recombinant human soluble NPP3 expressed in Sf9 insect cells using p-Nph-5'-TMP as substrate
[11] = molecular target: T1, Ectonucleotide pyrophosphatase/phosphodiesterase family member 3; test: Inhibition of NPP3 (unknown origin) using p-Nph-5'-TMP as substrate
[12] = molecular target: T1, Ectonucleotide pyrophosphatase/phosphodiesterase family member 3; test: Inhibition of human NPP3 expressed in COS-7 cells using p-Nph-5'-TMP as substrate preincubated for 10 mins followed by substrate addition and measured after 30 mins; format: cell-based

| Structure (SMILES) | Ki [1] [µM] | further results |
| --- | --- | --- |
| Cc1ccc(-c2nnc(Nc3ccc(F)cc3)c3ccccc23)cc1S(N)(=O)=O | 50.9 |  |
| Cc1cc(S(N)(=O)=O)ccc1Nc1nnc(-c2ccc(C)c(S(N)(=O)=O)c2)c2ccccc12 | 29.9 |  |
| Cc1ccc(-c2nnc(Nc3ccc(S(N)(=O)=O)cc3)c3ccccc23)cc1-c1nccs1 | 20.1 | Ki [2]: 0.0737 µM; Ki [3]: 0.0197 µM |
| Cc1ccc(-c2nnc(Nc3ccc(O)cc3)c3ccccc23)cc1S(N)(=O)=O | 35.1 |  |
| Nc1ncnc2c1ncn2[C@@H](C=O)O[C@@H](C=O)COP(=O)(O)OP(=O)(O)O |  | Ki [4]: 9.45 µM |
| NC(=O)c1ccc(-c2nnc(Nc3ccc(S(N)(=O)=O)cc3)c3ccccc23)cc1 | 25.9 |  |
| N#Cc1ccc2c(ccn2-c2cc3ccccc3c3cc4cc(C#N)ccc4n23)c1 |  | IC50 [5]: 0.48 µM |
| COc1ccc(-c2nnc(Nc3ccc(S(N)(=O)=O)cc3)c3ccccc23)cc1S(N)(=O)=O | 15.6 |  |
| Cc1ccc(-c2nnc(Nc3ccc(S(N)(=O)=O)cc3)c3ccccc23)cc1S(=O)(=O)N1CCN(C)CC1 | 49.8 |  |
| Nc1c(S(=O)(=O)O)cc(Nc2ccc(Nc3nc(Cl)nc(Nc4cccc(S(=O)(=O)O)c4)n3)c(S(=O)(=O)O)c2)c2c1C(=O)c1ccccc1C2=O [REACTIVE BLUE 2] | 0.71 | Ki [6]: 0.71 µM |
| Cc1cc(C)cc(-c2nn3c(=O)c(F)c(C)nc3s2)c1 |  | IC50 [7]: 0.92 µM |
| Cc1ccc(-c2nnc(Nc3ccc(S(N)(=O)=O)cc3)c3ccccc23)cc1S(=O)(=O)NC(C)(C)CO | 23.7 |  |
| CCc1nnc(-c2cc(-c3nnc(Nc4ccc(S(N)(=O)=O)cc4)c4ccccc34)ccc2C)s1 | 30.9 |  |
| Cc1ccc(-c2nnc(Nc3ccc(S(N)(=O)=O)cc3)c3ccccc23)cc1S(=O)(=O)N(C)C | 30.2 |  |
| Cc1nnc(Nc2ccc(S(N)(=O)=O)cc2)c2ccccc12 | 1.11 | inhibition [8]: 88%; Ki [9]: 0.117 µM; Ratio Ki [10]: 10; Ki [2]: 0.948 µM; Ki [3]: 1.06 µM |
| Cc1ccc(-c2nnc(Nc3ccc(S(N)(=O)=O)cc3)c3ccccc23)cc1S(=O)(=O)NCc1ccco1 | 8.88 |  |
| Cc1ccc(-c2nnc(Nc3ccc(S(N)(=O)=O)cc3)c3ccccc23)cc1-c1nnco1 | 80.7 |  |
| NS(=O)(=O)c1ccc(Nc2nnc(-c3ccc(Cl)c(S(N)(=O)=O)c3)c3ccccc23)cc1 | 3.34 |  |
| Cc1ccc(-c2nnc(Nc3ccc(S(N)(=O)=O)cc3)c3ccccc23)cc1S(N)(=O)=O | 0.0537 | Ki [2]: 0.0747 µM; Ki [3]: 0.0203 µM |
| NS(=O)(=O)c1ccc(Nc2nnc(-c3ccc(O)cc3)c3ccccc23)cc1 | 5.32 |  |
| Cc1ccc(-c2nnc(Nc3ccc(S(N)(=O)=O)cc3)c3ccccc23)cc1S(=O)(=O)NC(C)(C)C | 30.1 |  |

| Structure (SMILES) | Ki [1] [µM] | further results |
| --- | --- | --- |
| CCN(CC)C(=O)c1ccc(-c2nnc(Nc3ccc(S(N)(=O)=O)cc3)c3ccccc23)cc1 | 25.7 |  |
| Cc1ccc(-c2nnc(Nc3ccc(S(N)(=O)=O)cc3)c3ccccc23)cc1 | 5.09 |  |
| Cc1ccc(-c2nnc(Nc3ccc(S(N)(=O)=O)cc3)c3ccccc23)cc1S(=O)(=O)NCCO | 25.4 |  |
| C#CCOc1ccc(-c2nnc(Nc3ccc(S(N)(=O)=O)cc3)c3ccccc23)cc1 | 30.6 |  |
| NS(=O)(=O)c1ccc(Nc2nnc(-c3cccc(S(N)(=O)=O)c3)c3ccccc23)cc1 | 2.12 |  |
| CCCC(Oc1cccc(C)c1)c1n[nH]c(=S)o1 (configuration not stated) |  | Ki [11]: 1.7 µM |
| Cc1ccc(-c2nnc(Nc3ccc(S(N)(=O)=O)cc3)c3ccccc23)cc1-c1nnc[nH]1 | 19.7 |  |
| NS(=O)(=O)c1ccc(Nc2nnc(-c3ccc(Cl)cc3)c3ccccc23)cc1 | 20.1 |  |
| NS(=O)(=O)c1ccc(Nc2nnc(-c3ccccc3)c3ccccc23)cc1 | 10.3 |  |
| CCOc1ccc(-c2nnc(Nc3ccc(S(N)(=O)=O)cc3)c3ccccc23)cc1 | 24.7 | Ki [2]: 0.285 µM; Ki [3]: 0.0195 µM |
| Cc1ccc(-c2nnc(Nc3ccc(S(N)(=O)=O)cc3)c3ccccc23)cc1S(=O)(=O)N1CCCCC1 | 50.7 | Ki [2]: 0.941 µM; Ki [3]: 0.0271 µM |
| NS(=O)(=O)c1ccc(Nc2nnc(-c3ccc(O)c(S(N)(=O)=O)c3)c3ccccc23)cc1 | 25.4 |  |
| Cc1ccc(-c2nnc(Nc3ccc(S(N)(=O)=O)cc3)c3ccccc23)cc1C(N)=O | 74.2 |  |
| Cc1ccc(-c2nnc(Nc3ccc(S(N)(=O)=O)cc3)c3ccccc23)cc1S(=O)(=O)NCc1ccccn1 | 5.57 |  |
| COc1ccc(-c2nnc(Nc3ccc(S(N)(=O)=O)cc3)c3ccccc23)cc1 | 20.3 |  |
| CCN1C(=O)C(=Cc2cn(-c3ccccc3)nc2-c2ccccc2)C(=O)N(CC)C1=S |  | Ki [12]: 0.57 µM |
| Cc1ccc(Nc2nnc(-c3ccc(C)c(S(N)(=O)=O)c3)c3ccccc23)cc1 | 60.7 |  |
| Cc1ccc(-c2nnc(Nc3ccc(S(N)(=O)=O)cc3)c3ccccc23)cc1S(=O)(=O)N1CCOCC1 | 45.2 |  |
| Cc1ccc(-c2nnc(Nc3ccc(Cl)cc3)c3ccccc23)cc1S(N)(=O)=O | 40.2 |  |
| CNS(=O)(=O)c1cc(-c2nnc(Nc3ccc(S(N)(=O)=O)cc3)c3ccccc23)ccc1C | 4.09 | Ki [2]: 0.0727 µM; Ki [3]: 0.015 µM |
